Experimental data from different studies.
Compare with care: the assays were run in different laboratories.
HTR2C: 5-hydroxytryptamine receptor 2C (HTR2C, Homo sapiens, UniProt P28335)

COc1cc(CCNC(C)c2ccccc2)c(OC)cc1C#N (stereo not shown)  Emax (HTR2C; calcium signal; agonist): 41%
CC(C)CC(=O)OC[C@H]1O[C@@](C#N)(c2ccc3c(N)ncnn23)[C@H](O)[C@@H]1O  inhibition (B2 bradykinin receptor (BDKRB2, Homo sapiens, UniProt P30411); cell-free assay; 20 µM): -2%
[2H]c1c([2H])c([C@]2([2H])CCCN2C(=O)C(C)(C)Oc2ccc3cn[nH]c3c2)c([2H])c([2H])c1C([2H])([2H])[2H]  remaining binding (Tyrosine-protein kinase receptor TYRO3 (TYRO3, Homo sapiens, UniProt Q06418); binding; competition with immobilised ligand; 1 µM): 57%
COc1cc2c3c(c1OC)-c1c(cccc1OC)CC3N(C)CC2 (racemic)  inhibition (5-hydroxytryptamine receptor 2B (HTR2B, Homo sapiens, UniProt P41595); ligand displacement; radioligand; 10 µM): 86%
Nc1ncnc2c1ncn2[C@@H]1O[C@H](C[C@@H](N)CC[C@H](N)C(=O)O)[C@@H](O)[C@H]1O  inhibition (mRNA cap guanine-N(7) methyltransferase (RNMT, Homo sapiens, UniProt O43148); enzyme activity; inhibitor; 12.5 µM): 61.8%
COc1cc2c3c(c1OC)-c1c(OC)ccc(Cl)c1CC3N(C)CC2 (racemic)  inhibition (HTR2C; ligand displacement; radioligand; 10 µM): 80%
COc1cc(CCNCc2ccccc2O)c(OC)cc1C#N  Emax (HTR2C; G protein activation; agonist; BRET): 122%
O=P(O)(O)O[C@H]1[C@H](OP(=O)(O)O)[C@@H](OP(=O)(O)O)[C@H](OP(=O)(O)O)[C@@H](OP(=O)(O)O)[C@H]1OP(=O)(O)O  residence time (Toxin B (tcdB, Clostridioides difficile, UniProt P18177); binding; ITC): 0.4 min
COc1cc2c(cc1OC)-c1c(OC)c(OC)cc3c1[C@H](C2)N(C)CC3  inhibition (HTR2C; ligand displacement; radioligand; 10 µM): 79%
COc1cc(CCNC(C)c2ccccc2O)c(OC)cc1Br (stereo not shown)  Emax (HTR2C; calcium signal; agonist): 92%
